# Experiments:
# 786-0 = assay: Cytotoxicity against human 786-0 cells after 48 hrs by SRB assay; type: functional; conditions: 786-0, 48 h
# How it was run: (§1)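 NCI-60 five-dose screen: compounds dissolved in DMSO/H2O, tested at five 10-fold dilutions (10^-4 to 10^-8 M) for 48 h. Growth measured by sulforhodamine B optical density at time zero and after 48 h drug or vehicle exposure. Percentage growth calculated relative to control. GI50 is the molar concentration giving 50% reduction in net cell growth versus day-0 cell numbers.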
# [1] = Cytotoxicity against human HCT15 cells after 48 hrs by SRB assay; type: functional; conditions: HCT-15, 48 h; how it was run: as §1
# [2] = Cytotoxicity against human HL-60(TB) cells after 48 hrs by SRB assay; type: functional; conditions: HL-60, 48 h; how it was run: as §1
# [3] = Cytotoxicity against human DU145 cells after 48 hrs by SRB assay; type: functional; conditions: DU-145, 48 h; how it was run: as §1
# A498 = assay: Cytotoxicity against human A498 cells after 48 hrs by SRB assay; type: functional; conditions: A498, 48 h; how it was run: as §1
# HT-29 = assay: Cytotoxicity against human HT-29 cells after 48 hrs by SRB assay; type: functional; conditions: HT-29, 48 h; how it was run: as §1
# [4] = Cytotoxicity against human SW620 cells after 48 hrs by SRB assay; type: functional; conditions: SW-620, 48 h; how it was run: as §1
# [5] = Cytotoxicity against human SNB19 cells after 48 hrs by SRB assay; type: functional; conditions: SNB-19, 48 h; how it was run: as §1
# [6] = Cytotoxicity against human SKOV3 cells after 48 hrs by SRB assay; type: functional; conditions: SK-OV-3, 48 h; how it was run: as §1
# [7] = Cytotoxicity against human HCT116 cells after 48 hrs by SRB assay; type: functional; conditions: HCT-116, 48 h; how it was run: as §1
# A549 = assay: Cytotoxicity against human A549 cells after 48 hrs by SRB assay; type: functional; conditions: A549, 48 h; how it was run: as §1
# MDA-MB-435 = assay: Cytotoxicity against human MDA-MB-435 cells after 48 hrs by SRB assay; type: functional; conditions: MDA-MB-435, 48 h; how it was run: as §1
# [8] = Cytotoxicity against human OVCAR3 cells after 48 hrs by SRB assay; type: functional; conditions: OVCAR-3, 48 h; how it was run: as §1
# [9] = Cytotoxicity against human HOP62 cells after 48 hrs by SRB assay; type: functional; conditions: HOP-62, 48 h
# How it was run: (§2)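 NCI-60 five-dose screen: compounds in DMSO/H2O tested at 10^-4 to 10^-8 M (10-fold steps) for 48 h. Cell mass read by sulforhodamine B optical density at time zero and after exposure to compound or vehicle. GI50 is the concentration giving 50% reduction in net cell growth relative to day-0 cell numbers.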
# [10] = Cytotoxicity against human BT549 cells after 48 hrs by SRB assay; type: functional; conditions: BT-549, 48 h; how it was run: as §1
# MCF7 = assay: Cytotoxicity against human MCF7 cells after 48 hrs by SRB assay; type: functional; conditions: MCF7, 48 h; how it was run: as §1
# [11] = Cytotoxicity against human SF539 cells after 48 hrs by SRB assay; type: functional; conditions: SF-539, 48 h; how it was run: as §1
# SK-MEL-28 = assay: Cytotoxicity against human SK-MEL-28 cells after 48 hrs by SRB assay; type: functional; conditions: SK-MEL-28, 48 h; how it was run: as §1
# MDA-MB-231 = assay: Cytotoxicity against human MDA-MB-231 cells after 48 hrs by SRB assay; type: functional; conditions: MDA-MB-231, 48 h; how it was run: as §1
# [12] = Cytotoxicity against human OVCAR5 cells after 48 hrs by SRB assay; type: functional; conditions: OVCAR-5, 48 h; how it was run: as §1
# [13] = Cytotoxicity against human Hs 578T cells after 48 hrs by SRB assay; type: functional; how it was run: as §1
# CCRF-CEM = assay: Cytotoxicity against human CCRF-CEM cells after 48 hrs by SRB assay; type: functional; how it was run: as §1
# SK-MEL-5 = assay: Cytotoxicity against human SK-MEL-5 cells after 48 hrs by SRB assay; type: functional; conditions: SK-MEL-5, 48 h; how it was run: as §1
# [14] = Cytotoxicity against human RPMI8226 cells after 48 hrs by SRB assay; type: functional; conditions: RPMI-8226, 48 h; how it was run: as §1
# SN12C = assay: Cytotoxicity against human SN12C cells after 48 hrs by SRB assay; type: functional; how it was run: as §1
# M14 = assay: Cytotoxicity against human M14 cells after 48 hrs by SRB assay; type: functional; conditions: M14, 48 h; how it was run: as §1
# [15] = Cytotoxicity against human PC3 cells after 48 hrs by SRB assay; type: functional; conditions: PC-3, 48 h; how it was run: as §1
# [16] = Cytotoxicity against human IGROV1 cells after 48 hrs by SRB assay; type: functional; conditions: IGROV-1, 48 h; how it was run: as §2
# [17] = Cytotoxicity against human MOLT4 cells after 48 hrs by SRB assay; type: functional; conditions: MOLT-4, 48 h; how it was run: as §1
# NCI-H23 = assay: Cytotoxicity against human NCI-H23 cells after 48 hrs by SRB assay; type: functional; conditions: NCI-H23, 48 h; how it was run: as §1
# [18] = Cytotoxicity against human OVCAR8 cells after 48 hrs by SRB assay; type: functional; conditions: OVCAR-8, 48 h; how it was run: as §1
# [19] = Cytotoxicity against human SNB75 cells after 48 hrs by SRB assay; type: functional; conditions: SNB-75, 48 h; how it was run: as §1
# [20] = Cytotoxicity against human LOXIMVI cells after 48 hrs by SRB assay; type: functional; conditions: LOX IMVI; how it was run: as §1
# [21] = Cytotoxicity against human Caki1 cells after 48 hrs by SRB assay; type: functional; conditions: CAKI-1, 48 h; how it was run: as §1
# MDA-MB-468 = assay: Cytotoxicity against human MDA-MB-468 cells after 48 hrs by SRB assay; type: functional; conditions: MDA-MB-468, 48 h; how it was run: as §1
# [22] = Cytotoxicity against human UO31 cells after 48 hrs by SRB assay; type: functional; conditions: UO-31, 48 h
# How it was run: (§3)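 NCI-60 five-dose screen. Compounds dissolved in DMSO/H2O and tested at five 10-fold dilutions (10^-4 to 10^-8 M) for 48 h. Growth read by sulforhodamine B optical density at time zero and after 48 h of exposure to compound or vehicle. Percent growth calculated against control. GI50 is the molar concentration giving 50% reduction in net cell growth relative to cell number on day 0.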
# [23] = Cytotoxicity against human SF268 cells after 48 hrs by SRB assay; type: functional; conditions: SF-268, 48 h; how it was run: as §1
# [24] = Cytotoxicity against human HOP92 cells after 48 hrs by SRB assay; type: functional; conditions: HOP-92, 48 h; how it was run: as §1
# K562 = assay: Cytotoxicity against human K562 cells after 48 hrs by SRB assay; type: functional; conditions: K562, 48 h; how it was run: as §1
# [25] = Cytotoxicity against human Hs578T cells assessed as reduction of cell viability after 48 hrs by calcein-AM-based fluorescence analysis; type: functional; conditions: Hs-578T
# How it was run: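 Cells seeded at 3,000 per well in DMEM with 10% FBS and left overnight at 37 °C. A range of compound concentrations or vehicle was then added for 48 h. Cells were washed with DPBS pH 7.4 and loaded with 2 μM calcein-AM for 30 min at 25 °C. Fluorescence read at ex 490/em 520 nm; viability is given relative to untreated control (100%). Mean ± s.d.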
# U-251 = assay: Cytotoxicity against human U251 cells after 48 hrs by SRB assay; type: functional; conditions: U-251, 48 h; how it was run: as §3
# NCI-H522 = assay: Cytotoxicity against human NCI-H522 cells after 48 hrs by SRB assay; type: functional; conditions: NCI-H522, 48 h; how it was run: as §1
# NCI-H460 = assay: Cytotoxicity against human NCI-H460 cells after 48 hrs by SRB assay; type: functional; conditions: NCI-H460, 48 h; how it was run: as §1
# [26] = Cytotoxicity against human NCI-ADR-RES cells after 48 hrs by SRB assay; type: functional; how it was run: as §1
# SK-MEL-2 = assay: Cytotoxicity against human SK-MEL-2 cells after 48 hrs by SRB assay; type: functional; conditions: SK-MEL-2, 48 h; how it was run: as §1
# KM12 = assay: Cytotoxicity against human KM12 cells after 48 hrs by SRB assay; type: functional; conditions: KM12, 48 h; how it was run: as §1
# [27] = Cytotoxicity against human HCC2998 cells after 48 hrs by SRB assay; type: functional; conditions: HCC 2998, 48 h; how it was run: as §1
# SR = assay: Cytotoxicity against human SR cells after 48 hrs by SRB assay; type: functional; how it was run: as §1
# ACHN = assay: Cytotoxicity against human ACHN cells after 48 hrs by SRB assay; type: functional; how it was run: as §1
# [28] = Cytotoxicity against human OVCAR4 cells after 48 hrs by SRB assay; type: functional; conditions: OVCAR-4, 48 h; how it was run: as §1
# Tubulin = Tubulin (Sus scrofa, UniProt P02554+P02550); assay: Inhibition of porcine brain tubulin polymerization by spectrophotometric analysis
# How it was run: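 Tubulin at 4 mg/mL in cold 80 mM PIPES pH 6.9 with 2 mM MgCl2, 0.5 mM EGTA, GTP and 10% glycerol. Compound (added as 10x stock in 50% DMSO) or DMSO was preincubated 2 min at 37 °C in a prewarmed plate. Cold tubulin was then added, and polymerization at 37 °C was followed by A340 over time. Dose-response, mean ± s.d., n=3.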
# [29] = Cytotoxicity against human COLO205 cells after 48 hrs by SRB assay; type: functional; conditions: COLO 205, 48 h; how it was run: as §1
# [30] = Cytotoxicity against human UACC62 cells after 48 hrs by SRB assay; type: functional; conditions: UACC-62, 48 h; how it was run: as §3
# [31] = Cytotoxicity against human UACC257 cells after 48 hrs by SRB assay; type: functional; conditions: UACC-257, 48 h; how it was run: as §3
# [32] = Cytotoxicity against human SF295 cells after 48 hrs by SRB assay; type: functional; conditions: SF-295, 48 h; how it was run: as §1
structure (smiles),measurement,setting,value
COc1cc(-c2n[nH]nc2-c2cc3ccccc3s2)cc(OC)c1OC,GI50,786-0,< 10 nM
same,GI50,[1],< 10 nM
same,GI50,[2],< 10 nM
same,GI50,[3],< 10 nM
same,GI50,A498,< 10 nM
same,GI50,HT-29,20 nM
same,GI50,[4],< 10 nM
same,GI50,[5],< 10 nM
same,GI50,[6],< 10 nM
same,GI50,[7],< 10 nM
same,GI50,A549,23 nM
same,GI50,MDA-MB-435,< 10 nM
same,GI50,[8],< 10 nM
same,GI50,[9],15 nM
same,GI50,[10],< 10 nM
same,GI50,MCF7,< 10 nM
same,GI50,[11],< 10 nM
same,GI50,SK-MEL-28,< 10 nM
same,GI50,MDA-MB-231,14 nM
same,GI50,[12],42 nM
same,GI50,[13],< 10 nM
same,GI50,CCRF-CEM,28 nM
same,GI50,SK-MEL-5,< 10 nM
same,GI50,[14],< 10 nM
same,GI50,SN12C,48 nM
same,GI50,M14,< 10 nM
same,GI50,[15],34 nM
same,GI50,[16],< 10 nM
same,GI50,[17],42 nM
same,GI50,NCI-H23,< 10 nM
same,GI50,[18],< 10 nM
same,GI50,[19],< 10 nM
same,GI50,[20],< 10 nM
same,GI50,[21],< 10 nM
same,GI50,MDA-MB-468,< 10 nM
same,GI50,[22],< 10 nM
same,GI50,[23],< 10 nM
same,GI50,[24],< 10 nM
same,GI50,K562,< 10 nM
same,GI50,[25],10 nM
same,GI50,U-251,< 10 nM
same,GI50,NCI-H522,< 10 nM
same,GI50,NCI-H460,< 10 nM
same,GI50,[26],< 10 nM
same,GI50,SK-MEL-2,< 10 nM
same,GI50,KM12,22 nM
same,GI50,[27],36 nM
same,GI50,SR,< 10 nM
same,GI50,ACHN,< 10 nM
same,GI50,[28],42 nM
same,IC50,Tubulin,1700 nM
same,GI50,[29],< 10 nM
same,GI50,[30],< 10 nM
same,GI50,[31],< 10 nM
same,GI50,[32],< 10 nM
